High-throughput results: PubChem, several laboratories
SKN-1 block: suppressors of acrylamide-induced Pgst-4::GFP reporter in worms, primary screen, SKN-1 inhibitor project, whole organism, uHTS, GFP/RFP fluorescence ratio, strain VP596; 360,000 compounds, 0.49% hits; AID 624304, 2012; inhibition, % at 21.8 µM; C. elegans VP596 Pgst-4::GFP/RFP ratio, 24 h;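 active = interference check ratio from 0.5 to 1.5 plus GFP to RFP signal ratio inhibition reaching or exceeding a fixed threshold, cut at about 30% in these data, passing the limit was not always enough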
MT1-MMP act inh: blockers of MT1-MMP proenzyme processing, primary screen, HT1080 RFP-PRO-GFP cells, GFP/RFP fluorescence; 360,000 compounds, 0.061% hits; GFP/RFP ratio fluorescence, overnight; percent of plate control window, DMSO zero; GFP/RFP ratio change, % at 20 µM; AID 651647, 2012; Matrix metalloproteinase-14 (Homo sapiens), P50281;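 active = GFP/RFP ratio change of at least 30% with cell ATP level not reduced by more than half and red fluorescence within 50% of control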
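Test system: HT1080 RFP-PRO-GFP cells; Benchmarks: DMSO and RFP-L50D-GFP cell wells; Timing: cells overnight before dosing, compound overnight, 37 °C, 5% CO2; Compound: one 20 µM compound dose with 1% DMSO; Read-out: GFP/RFP fluorescence ratio.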
Tn6 DDE FP: inhibitors of Tn6 peptide binding to fibrin DD(E), primary screen, biochemical, fluorescence polarization, human fibrin, Tn6 probe; Fibrinogen beta chain (Homo sapiens), P02675; 370,000 compounds, 0.21% hits; Fibrin DD(E) TRITC-Tn6 fluorescence polarization displacement; inhibition, % at 8.3 µM;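 active = inhibition above a per-campaign cutoff: mean of compounds within control limits plus 3 SD, cut at about 15% in these data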;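 note: 0% = median of all compound wells on the plate and 100% = blocking peptide control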
Target sequence (P02675 whole entry, looked up): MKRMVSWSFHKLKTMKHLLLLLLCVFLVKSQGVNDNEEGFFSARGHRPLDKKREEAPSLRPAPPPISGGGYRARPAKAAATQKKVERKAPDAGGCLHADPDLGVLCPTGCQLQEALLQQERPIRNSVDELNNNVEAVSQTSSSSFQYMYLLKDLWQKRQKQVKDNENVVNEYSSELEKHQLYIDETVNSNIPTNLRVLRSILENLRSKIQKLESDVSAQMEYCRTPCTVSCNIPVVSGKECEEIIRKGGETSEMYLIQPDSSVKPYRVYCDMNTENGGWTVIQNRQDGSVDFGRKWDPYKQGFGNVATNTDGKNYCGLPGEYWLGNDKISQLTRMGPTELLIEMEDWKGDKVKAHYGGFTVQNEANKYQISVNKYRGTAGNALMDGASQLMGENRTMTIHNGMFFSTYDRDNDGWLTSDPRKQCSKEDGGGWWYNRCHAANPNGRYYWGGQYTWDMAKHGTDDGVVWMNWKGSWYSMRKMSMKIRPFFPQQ
DDE Tn7 FP inh: inhibitors of Tn7 peptide binding to fibrin DD(E), primary screen, biochemical, fluorescence polarization, human fibrin, Tn7 probe. FP displacement of FITC-Tn7 peptide from fibrin DD(E); 0% = median of compound wells per plate. 370,000 compounds, 0.13% hits. inhibition, % at 8.3 µM. AID 720508, 2013. Fibrinogen beta chain (Homo sapiens), P02675;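 active = inhibition above the mean of compounds falling within the control limits plus 3 SD of them, cut at about 14% in these data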;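 note: 0% = plate median of compound wells and 100% = 10 µM Aha-Tn7 peptide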
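system = human fibrin DD(E) protein | quantity = DD(E) 2 µM final | medium = Tris/NaCl/CaCl2 buffer, pH 7.8 | also added = labelled Tn7 tracer, 0.1 µM | compound dosing = single point at 8.3 µM | timing = compound with protein 10 min, then 3 h after probe, room temperature | signal = FP measurement | benchmarks = Aha-Tn7 high control | repeats = one replicate per compound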
Numbers without * were called inactive; nt = no result shown; ! = not confirmed by another sample. A selection: hits, their analogues and other compounds. The true share with any hit is near 0.84%.

SMILES	SKN-1 block	MT1-MMP act inh	Tn6 DDE FP	DDE Tn7 FP inh
c1ccc(Nc2nc(-c3cccs3)cs2)nc1	72*	-4	-10	3
CCCS(=O)(=O)N1CCCC(C(=O)Nc2ccc3c(c2)CCC3)C1 (stereo not given)	7	-3	-5	-2
CCN1CCN(Cc2ccc(NC(=O)c3cc(NC(=O)C(=O)c4c[nH]c5ccccc45)cc(OC)c3)cc2C(F)(F)F)CC1	8	3	44*	4
CC(C)(C)NC(=O)CN(C(=O)CCC(=O)Nc1nccs1)c1cccc(C(F)(F)F)c1	35*	-3	-1	3
O=C(Nc1ccc2nc(-c3ccc4nc[nH]c4c3)[nH]c2c1)c1cccs1	9	19	-12	-3
Clc1cc(NCc2cccs2)ccc1N1CCOCC1	39*	1	-13	-5
N#Cc1ccccc1NC(=O)Nc1cccc(Cl)c1	41*	5	-3	-3
CC(CNC(=O)c1ccc(OC2CCN(Cc3ccccn3)CC2)cc1)c1ccccc1 (stereo not given)	-10	6	-12	-11
O=C(c1cc2cc(F)ccc2[nH]1)N1CCN(C(=O)c2ccco2)CC1	15	-3	-4	0
c1csc(-c2csc(-c3cccs3)n2)c1	93*	6	-4	1
O=C(O)c1cccc2[nH]c(C(F)(F)F)nc12	-20	3	6	5
COc1ccc(CNS(=O)(=O)/C=C/c2ccc(OC)cc2CNC(=O)OC(C)(C)C)cc1	nt	nt	4	-5
COc1ccc(N=Cc2ccccc2O)cc1	-3	3	5	-1
Cc1ccc(NC(=O)c2cc(Cl)ccc2[N+](=O)[O-])cc1C	5	-33	-3	0
CCOc1cc(NC(=O)c2ccco2)c(OCC)cc1NC(=O)c1ccco1	4	2	2	-1
Cc1nn(C(=O)CCC(=O)NCc2cccc(F)c2)c2ccccc12	34*	-6	6	0
C(=N\Nc1nc(-c2ccccc2)cs1)/c1ccco1	47*	-1	2	7
COc1ccc(Nc2ccc(OC)cc2)cc1	47	38*	9	-2
CN(C(=O)OC(C)(C)C)c1ccc(-c2nc3ccccc3s2)cc1	43*	6	-7	7
Cc1ccc(C(C#N)c2ccc3c(C(F)(F)F)cc(C(F)(F)F)nc3n2)cc1 (stereo not given)	44*	5	2	4
O=C(/C=C/Nc1ccc(F)cc1Br)c1ccccc1	37*	1	2	-3
O=c1[nH][nH]c2c(N=Cc3ccccc3O)ccc(F)c12	42*	2	nt	nt
COC(=O)[C@]12C[C@H](CC(=O)N3CCOCC3)C(=O)N(Cc3ccco3)C1=C[C@H](C1CCCC1)O[C@@H]2C	nt	nt	8	2
O=C(CSc1nc(O)c(C2CCCCC2)c(=O)[nH]1)NCC1CCCO1 (stereo not given)	31*	-3	-7	7
C#CCN1C(=O)[C@]2(NCCc3c2[nH]c2ccc(OC)cc32)c2ccccc21	nt	nt	1	-6
SMILES	SKN-1 block	MT1-MMP act inh	Tn6 DDE FP	DDE Tn7 FP inh
O=C(c1cccs1)N1CCc2c([nH]c3ccccc23)C1c1ccc(Cl)cc1 (stereo not given)	50*	-8	-5	-4
O=C(NC(=S)Nc1ccc(CN2CCCCC2)cc1)c1cc2ccccc2o1	73*	4	3	-3
O=C(CN1CCOCC1)N(c1ccccc1)c1ccc2ccccc2c1	23	0	-4	0
Cn1c(-c2ccc(Br)o2)nc2cc(Br)ccc21	43*	7	4	2
Cc1nc2ccccc2cc1OCc1ccc(Cl)cc1	89*	0	3	3
COC(=O)c1ccc2nc(-c3ccc(C)cc3)c(Cc3cccc(F)c3)n2c1	41*	-7	-4	-2
C=CCn1cc(-c2cccc(Cl)c2)cc(C#N)c1=O	40*	3	10	0
COC(=O)[C@]12C[C@H](CC(=O)NCc3ccc(OC)c(OC)c3)C(=O)N(Cc3cccc4ccccc34)C1=C[C@H](C(C)(C)C)O[C@@H]2C	nt	nt	6	-2
O=C(CSc1ncn[nH]1)Nc1ccc(Cl)c(Cl)c1	44*	2	3	-2
O=C(Nc1ccc(Oc2ccccc2)nc1)C1CCN(Cc2ccccc2)CC1	-5	3	1	-3
CCOc1cc(C(N)=O)cc(Br)c1OC	44*	-6	3	7
